Laboratory results taken from ChEMBL document CHEMBL1155568, “Biological characterization of fusapyrone and deoxyfusapyrone, two bioactive secondary metabolites of Fusarium semitectum” (J Nat Prod, 2000).
The source made the active and inactive calls. The rule behind the calls is not given here.

Columns and labels:
Ascochyta rabiei = experiment: Antifungal activity against Ascochyta rabiei ITEM 1067 at 15 ug/disk by paper disk method; assay type: functional; details: read-out: IZ
Summary of the method: (§1)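 Agar diffusion: a 0.7% water-agar overlay carrying 10^4 conidia/mL (or yeast cells) is poured on PDA. 6-mm cellulose disks loaded with methanolic compound at 5 or 15 µg/disk are air-dried and applied, with nystatin as comparator. Plates incubated 24-72 h at 25 °C; inhibition halo diameter read from three disks. Agar under each disk is subcultured on PDA to score fungicidal/fungistatic effect. Experiment run twice and averaged.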

Cryptococcus neoformans [1] = experiment: Antifungal activity against Cryptococcus neoformans 13 after 72 hrs by broth micromethod assay; assay type: functional
Summary of the method: (§2)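 Broth microdilution in YNB with 0.5% glucose, phosphate buffer pH 7, using ten 2-fold dilutions (50-0.097 µg/mL). Inoculum from 24-48 h Sabouraud agar cultures, final 5 × 10^2 cells for C. albicans and C. kefyr, 5 × 10^3 cells/conidia for C. glabrata, Cryptococcus neoformans and Aspergillus. Incubated at 35 °C up to 72 h, read every 24 h. MIC is the complete absence of growth versus medium controls.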

Plenodomus tracheiphilus = experiment: Antifungal activity against Phoma tracheiphilla ITEM 1605 at 15 ug/disk by paper disk method; assay type: functional; details: read-out: IZ
Summary of the method: (§3)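 Agar overlay disk diffusion on plant-derived filamentous fungi and yeasts: 0.7% water-agar seeded with 10^4 conidia/mL or a yeast cell suspension, poured over PDA. 6-mm cellulose disks were loaded from methanolic solutions and air-dried, with nystatin as comparator. Plates ran 24-72 h at 25 °C; inhibition halo was measured over three disks. Agar beneath disks was subcultured on PDA to separate fungicidal from fungistatic, scored in four classes; run twice, averaged.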

Fusarium subglutinans = experiment: Antifungal activity against Fusarium subglutinans at 15 ug/disk by paper disk method; assay type: functional; summary of the method: as §1
[2] = system: Meyerozyma guilliermondii; experiment: Antifungal activity against Candida guilliermondii ITEM 1638 at 15 ug/disk by paper disk method; assay type: functional; details: read-out: IZ; summary of the method: as §1
Cryptococcus neoformans [3] = experiment: Antifungal activity against Cryptococcus neoformans 14 after 24 hrs by broth micromethod assay; assay type: functional; summary of the method: as §2
[4] = (§4) Toxicity against Artemia salina larvae; assay type: organism-based; details: in vivo
Summary of the method: (§5)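 Quadruplicate wells; mortality counted after 24 and 36 h at 27 °C. LC50 from probit analysis of dose-mortality data from six independent experiments.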

Rhodotorula mucilaginosa = experiment: Antifungal activity against Rhodotorula pilimanae at 15 ug/disk by […]; assay type: functional; details: read-out: IZ
Alternaria alternata [5] = experiment: Antifungal activity against Alternaria alternata ITEM 526 at 15 ug/disk by paper disk method; assay type: functional; details: read-out: IZ; summary of the method: as §1
Cicer arietinum = experiment: Phytotoxicity in chickpea leaf assessed as chlorosis in the leaf at 10^-3 M by leaf puncture assay; assay type: organism-based; details: in vivo, 1000 µM
Summary of the method: (§6)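 Tomato and chickpea leaves were punctured and treated with toxin dissolved in MeOH and diluted with water (final 4% MeOH), tested from 10^-2 to 10^-7 M. Chlorosis and necrosis were recorded visually as spot symptoms.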

[6] = system: Colletotrichum gloeosporioides; experiment: Antifungal activity against Colletotrichum gloeosporioides ITEM 1729 at 15 ug/disk by paper disk method; assay type: functional; details: read-out: IZ; summary of the method: as §1
Solanum lycopersicum [7] = experiment: Phytotoxicity against tomato assessed as seedling germination; assay type: organism-based; details: in vivo
Summary of the method: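 Tomato seeds were surface-sterilized in 4% NaClO for 10 min and pregerminated 3 days in the dark. They were then placed 10 per dish on filter paper wetted with 2 mL of compound in 1% MeOH (10^-4 or 10^-5 M) and held 4 days at 25 °C under a 12-h photoperiod. Shoot and rootlet lengths were measured against control; done in triplicate, repeated once.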

Pichia kluyveri = experiment: Antifungal activity against Pichia kluyveri ITEM 1649 at 15 ug/disk by paper disk method; assay type: functional; summary of the method: as §3
[8] = system: Meyerozyma guilliermondii; experiment: Antifungal activity against Pichia guilliermondii ITEM 1644 at 15 ug/disk by paper disk method; assay type: functional; details: read-out: IZ; summary of the method: as §3
Candida maltosa = experiment: Antifungal activity against Candida maltosa ITEM 1639 at 15 ug/disk by paper disk method; assay type: functional; details: read-out: IZ; summary of the method: as §1
Wickerhamomyces anomalus = experiment: Antifungal activity against Pichia anomala ITEM 1661 at 15 ug/disk by paper disk method; assay type: functional; details: Hansenula anomala; read-out: IZ; summary of the method: as §3
Kluyveromyces lactis = experiment: Antifungal activity against Kluyveromyces lactis ITEM 1656 at 15 ug/disk by paper disk method; assay type: functional; details: read-out: IZ; summary of the method: as §3
Candida albicans = experiment: Antifungal activity against Candida albicans at 50 ug/disk by paper disk method; assay type: functional, organism-based
Fusarium graminearum = experiment: Antifungal activity against Fusarium graminearum ITEM 2 at 15 ug/disk by paper disk method; assay type: functional; details: read-out: IZ
Summary of the method: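 Agar overlay diffusion: 0.7% water-agar with 10^4 conidia/mL of test fungus poured over PDA; 6-mm cellulose disks impregnated with methanolic compound solution, air-dried. Incubated 25 °C for 24-72 h by fungus; growth-inhibition halo diameter from three replicate disks. Agar under disks then subcultured on PDA to score fungicidal/fungistatic classes. Repeated twice, averaged.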

Aspergillus niger [9] = experiment: Antifungal activity against Aspergillus niger 2 after 48 hrs by broth micromethod assay; assay type: functional; summary of the method: as §2
Priestia megaterium = experiment: Antimicrobial activity against Bacillus megaterium at 30 ug/disk by agar diffusion method; assay type: functional, organism-based
Fusarium acuminatum = experiment: Antifungal activity against Fusarium acuminatum ITEM 795 at 15 ug/disk by paper disk method; assay type: functional; details: read-out: IZ; summary of the method: as §1
Alternaria alternata [10] = experiment: Antifungal activity against Alternaria alternata ITEM 468 at 15 ug/disk by paper disk method; assay type: functional; details: read-out: IZ; summary of the method: as §1
[11] = system: Penicillium brevicompactum; experiment: Antifungal activity against Penicillium brevicompactum ITEM 449 at 15 ug/disk by paper disk method; assay type: functional; details: read-out: IZ; summary of the method: as §3
Botrytis cinerea [12] = experiment: Antifungal activity against Botrytis cinerea at 15 ug/disk by paper disk method; assay type: functional; details: read-out: IZ; summary of the method: as §1
Aspergillus flavus = experiment: Antifungal activity against Aspergillus flavus 3 after 48 hrs by broth micromethod assay; assay type: functional; summary of the method: as §2
Aspergillus niger [13] = experiment: Antifungal activity against Aspergillus niger 2 after 72 hrs by broth micromethod assay; assay type: functional; summary of the method: as §2
Penicillium verrucosum [14] = experiment: Antifungal activity against Penicillium verrucosum ITEM 439 at 15 ug/disk by paper disk method; assay type: functional; details: read-out: IZ; summary of the method: as §3
Fusarium oxysporum = experiment: Antifungal activity against Fusarium oxysporum ITEM 149 at 15 ug/disk by paper disk method; assay type: functional; details: read-out: IZ; summary of the method: as §1
Aspergillus fumigatus [15] = experiment: Antifungal activity against Aspergillus fumigatus 1 after 72 hrs by broth micromethod assay; assay type: functional; summary of the method: as §2
Aspergillus fumigatus [16] = experiment: Antifungal activity against Aspergillus fumigatus 1 after 48 hrs by broth micromethod assay; assay type: functional; summary of the method: as §2
Botrytis cinerea [17] = experiment: Antifungal activity against Botrytis cinerea ITEM 966 at 15 ug/disk by paper disk method; assay type: functional; details: read-out: IZ; summary of the method: as §1
Solanum lycopersicum [18] = experiment: Phytotoxicity in tomato leaf assessed as necrosis in the leaf at 10^-3 M by leaf puncture assay; assay type: organism-based; details: in vivo, 1000 µM; summary of the method: as §6
Solanum lycopersicum [19] = experiment: Phytotoxicity in tomato leaf assessed as necrosis in the leaf at 10^-2 M by leaf puncture assay; assay type: organism-based; details: in vivo; summary of the method: as §6
Kluyveromyces marxianus [20] = experiment: Antifungal activity against Candida kefyr at 50 ug/disk by paper disk method; assay type: functional, organism-based
Artemia salina = experiment: as §4; assay type: organism-based; details: in vivo; summary of the method: as §5
Nakaseomyces glabratus = experiment: Antifungal activity against Candida glabrata 12 after 48 hrs by broth micromethod assay; assay type: functional; summary of the method: as §2
Kluyveromyces marxianus [21] = experiment: Antifungal activity against Candida kefyr Y0601 after 72 hrs by broth micromethod assay; assay type: functional; summary of the method: as §2
Botrytis cinerea [22] = experiment: Antifungal activity against Botrytis cinerea ITEM 966 at 5 ug/disk by paper disk method; assay type: functional, organism-based; summary of the method: as §1
Penicillium verrucosum [23] = experiment: Antifungal activity against Penicillium verrucosum ITEM 439 at 5 ug/disk by paper disk method; assay type: functional, organism-based; summary of the method: as §3
Kluyveromyces marxianus [24] = experiment: Antifungal activity against Candida kefyr Y0601 after 48 hrs by broth micromethod assay; assay type: functional; summary of the method: as §2

Compound	zone of inhibition at 15 µg/disc (Ascochyta rabiei)	Activity (Cryptococcus neoformans [1])	zone of inhibition at 15 µg/disc (Plenodomus tracheiphilus)	Activity (Fusarium subglutinans)	zone of inhibition at 15 µg/disc [2]	Activity (Cryptococcus neoformans [3])	zone of inhibition at 15 µg/disc (Rhodotorula mucilaginosa)	zone of inhibition at 15 µg/disc (Alternaria alternata [5])	Activity (Cicer arietinum)	zone of inhibition at 15 µg/disc [6]	Activity (Solanum lycopersicum [7])	Activity (Pichia kluyveri)	zone of inhibition at 15 µg/disc [8]	zone of inhibition at 15 µg/disc (Candida maltosa)	zone of inhibition at 15 µg/disc (Wickerhamomyces anomalus)	zone of inhibition at 15 µg/disc (Kluyveromyces lactis)	Activity (Candida albicans)	zone of inhibition at 15 µg/disc (Fusarium graminearum)	Activity (Aspergillus niger [9])	Activity (Priestia megaterium)	other results
CCCCCCC(C)C/C(C)=C\C(C)/C=C(C)/C=C/C(O)C(C)(C)c1cc(O)c([C@@H]2O[C@@H](CO)C[C@@H](O)[C@@H]2O)c(=O)o1 (some centres not stated) [DEXOYFUSAPYRONE]	12 mm	6.25 µg/mL	16.3 mm	0 mm	0 mm	3.12 µg/mL	0 mm	11.7 mm	Active	13.8 mm	Not Active	0 mm	0 mm	0 mm	0 mm	0 mm	inactive	10.8 mm	1.56 µg/mL	inactive	LC50 [4]: 37.1 µM; zone of inhibition at 15 µg/disc (Fusarium acuminatum): 0 mm; zone of inhibition at 15 µg/disc (Alternaria alternata [10]): 10.8 mm; zone of inhibition at 15 µg/disc [11]: 10.5 mm; zone of inhibition at 15 µg/disc (Botrytis cinerea [12]): 17 mm; Activity (Aspergillus flavus): 1.56 µg/mL; Activity (Aspergillus niger [13]): 1.56 µg/mL; zone of inhibition at 15 µg/disc (Penicillium verrucosum [14]): 11 mm; zone of inhibition at 15 µg/disc (Fusarium oxysporum): 4 mm; Activity (Aspergillus fumigatus [15]): 3.12 µg/mL; Activity (Aspergillus fumigatus [16]): 3.12 µg/mL; zone of inhibition at 15 µg/disc (Botrytis cinerea [17]): 13.5 mm
CCCCCCC(C)C/C(C)=C\C(/C=C(C)/C=C/C(O)C(C)(C)c1cc(O)c([C@@H]2O[C@@H](CO)C[C@@H](O)[C@@H]2O)c(=O)o1)CO (some centres not stated) [FUSAPYRONE]	35.8 mm	6.25 µg/mL	40 mm	6 mm	0 mm	3.12 µg/mL	0 mm	20.3 mm	Active	31.8 mm	Not Active	0 mm	0 mm	0 mm	0 mm	0 mm	inactive	26.5 mm	1.56 µg/mL	inactive	Activity (Solanum lycopersicum [18]): Active; Activity (Solanum lycopersicum [19]): Active; Activity (Kluyveromyces marxianus [20]): Active; Activity (Artemia salina): Not Active; Activity (Nakaseomyces glabratus): >50 µg/mL; Activity (Kluyveromyces marxianus [21]): 3.12 µg/mL; Activity (Botrytis cinerea [22]): inactive; zone of inhibition at 15 µg/disc (Fusarium acuminatum): 17.8 mm; zone of inhibition at 15 µg/disc (Alternaria alternata [10]): 18.8 mm; zone of inhibition at 15 µg/disc [11]: 30 mm; zone of inhibition at 15 µg/disc (Botrytis cinerea [12]): 30 mm; Activity (Aspergillus flavus): 1.56 µg/mL; Activity (Aspergillus niger [13]): 1.56 µg/mL; zone of inhibition at 15 µg/disc (Penicillium verrucosum [14]): 29.7 mm; Activity (Penicillium verrucosum [23]): inactive; zone of inhibition at 15 µg/disc (Fusarium oxysporum): 27.7 mm; Activity (Aspergillus fumigatus [15]): 1.56 µg/mL; Activity (Aspergillus fumigatus [16]): 1.56 µg/mL; zone of inhibition at 15 µg/disc (Botrytis cinerea [17]): 29.3 mm; Activity (Kluyveromyces marxianus [24]): 1.56 µg/mL
